In article PMC6527342 (Journal of chemical information and modeling, 2018):

Assays:
Assay type in all cases: cell-based
Settings in all cases: read-out: MIC of ceftazidime
[1] = tested on: Escherichia coli DH10B cells expressing VIM-2; test: MIC assay, E. coli DH10B cells expressing VIM-2
[2] = tested on: Escherichia coli DH10B cells expressing IMP-1; test: MIC assay, E. coli DH10B cells expressing IMP-1
[3] = tested on: Escherichia coli DH10B cells expressing NDM-1; test: MIC assay, E. coli DH10B cells expressing NDM-1
[4] = tested on: Escherichia coli DH10B cells not expressing any MBL; test: MIC assay, E. coli DH10B control cells not expressing any MBL
Procedure, shortened: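 Ceftazidime MIC was measured in complex medium against E. coli DH10B carrying no MBL. This strain served as the control for DH10B expressing NDM-1, IMP-1 or VIM-2.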

## CC(C)(O/N=C(\C(=O)N[C@@H]1C(=O)N2C(C(=O)[O-])=C(C[n+]3ccccc3)CS[C@H]12)c1csc(N)n1)C(=O)O [ceftazidime]
[1]
  MIC: 32 µg/mL
[2]
  MIC: 512 µg/mL
[3]
  MIC: 256 µg/mL
[4]
  MIC: 0.5 µg/mL
